Activity calls are given as the source filed them. The rule behind the calls is not given here.
What was measured:
Trypanosoma cruzi [1] = assay: Trypanocidal activity against Trypanosoma cruzi TCC epimastigotes at 1 to 15 uM supplemented with fresh medium containing compound every 9 to 10 days by haemocytometric method; format: functional
Summary of the method: (§1)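 TCC strain epimastigotes grown at 28 °C in Diamond medium with haemin and 10% FBS. Seeded at 10×10⁶/mL in duplicate with 1, 5, 10 or 15 μM compound, alongside untreated cultures. Counted daily in a haemocytometer. Every ~9–10 days, re-diluted to 5×10⁶/mL in fresh compound-containing medium to start a new round.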

Trypanosoma cruzi [2] = assay: Trypanocidal activity against Trypanosoma cruzi TCC epimastigotes assessed as parasite duplication time at 15 uM measured after 9 to 10 days (reference value: 2 day); format: functional; summary of the method: as §1
Trypanosoma cruzi [3] = assay: Trypanocidal activity against Trypanosoma cruzi TCC epimastigotes assessed as maximal parasite density at 15 uM measured after 9 to 10 days by haemocytometric method (reference value: 45 10^6/ml); format: functional; summary of the method: as §1
Trypanosoma cruzi [4] = assay: Trypanocidal activity against Trypanosoma cruzi TCC epimastigotes assessed as parasite duplication time at 1 to 15 uM supplemented with fresh medium containing compound every 9 to 10 days measured on third week; format: functional; summary of the method: as §1
Trypanosoma cruzi [5] = assay: Trypanocidal activity against Trypanosoma cruzi TCC epimastigotes assessed as maximal parasite density at 1 to 15 uM supplemented with fresh medium containing compound every 9 to 10 days measured on third week by haemocytometric method; format: functional; summary of the method: as §1
Trypanosoma cruzi [6] = assay: Trypanocidal activity against Trypanosoma cruzi TCC epimastigotes assessed as effect on parasite motility at 1 to 15 uM supplemented with fresh medium containing compound every 9 to 10 days measured on third week; format: functional; summary of the method: as §1
Trypanosoma cruzi [7] = assay: Trypanocidal activity against Trypanosoma cruzi TCC epimastigotes assessed as effect on parasite viability at 1 to 15 uM supplemented with fresh medium containing compound every 9 to 10 days measured on third week by maximal parasite density; format: functional; summary of the method: as §1
Trypanosoma cruzi [8] = assay: Trypanocidal activity against Trypanosoma cruzi RA tripamastigote bloodstream forms infected in Balb/c mouse assessed as reduction in parasitaemia at 100 mg/kg, po administered on day 9 post infection for 5 consecutive days measured on day 35 post infection relative to control; format: functional
Summary of the method: (§2)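 Balb/c males, 6–8 weeks, groups of six, infected i.p. with 100 RA strain bloodstream trypomastigotes. Oral dosing for 5 consecutive days once parasites were circulating, in 0.1 M PBS pH 7.2, with vehicle as negative control. Tail-vein blood (5 μl) diluted 1:10 in NH₄Cl/Tris lysis buffer and counted in a haemocytometer every other day.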

Trypanosoma cruzi [9] = assay: Trypanocidal activity against Trypanosoma cruzi RA tripamastigote bloodstream forms infected in Balb/c mouse assessed as mouse survival at 100 mg/kg, po administered on day 9 post infection for 5 consecutive days measured daily during compound dosing up to 45 days post infection; format: functional
Summary of the method: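 Male Balb/c mice (6–8 weeks, groups of six) were infected intraperitoneally with 100 bloodstream trypomastigotes harvested from CF1 mice. Oral dosing at 100 mg/kg/day for five consecutive days began once circulating parasites were confirmed microscopically, on day 9 p.i. Drugs were suspended in 0.1 M PBS (pH 7.2), prepared fresh daily; vehicle served as negative control. Mortality was recorded daily to 45 days p.i.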

Trypanosoma cruzi [10] = assay: Trypanocidal activity against Trypanosoma cruzi RA tripamastigote bloodstream forms isolated from infected CF1 mouse blood after 24 hrs by haemocytometric method; format: functional
Summary of the method: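 RA strain bloodstream trypomastigotes taken from CF1 mouse blood at parasitaemia peak (day 5 p.i.) and diluted in medium to 1.5×10⁶/ml. Exposed in duplicate to 125–1000 μM compound at 4 °C for 24 h. Viable parasites counted in a haemocytometer; % lysis computed against untreated control. IC50 obtained from log %L against log concentration.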

[11] = Cytotoxicity against mouse RAW cells assessed as reduction in cell viability after 24 hrs by MTT assay; format: cell-based
Summary of the method: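 RAW cells, 1x10⁵ per well, exposed to 125–1000 μM compound for 24 h at 37 °C, 5% CO₂; MTT added at 1.5 mg/mL final for 4 h, formazan dissolved in 1% SDS/0.01 M HCl, absorbance at 540 nm. CC50 obtained by linear regression of log OD against log concentration. Run in duplicate.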

Trypanosoma cruzi [12] = assay: Trypanocidal activity against Trypanosoma cruzi RA tripamastigote bloodstream forms infected in Balb/c mouse assessed as reduction in circulating parasite level in acute phase at 100 mg/kg, po administered on day 9 post infection for 5 consecutive days; format: functional, organism-based; summary of the method: as §2
[13] = in the assay text read “day 18 post infection relative” for “day 35 post infection relative”

O=C(Cn1ccnc1/N=N/c1ccc(C(F)(F)F)cc1)N1CCOCC1
Activity (Trypanosoma cruzi [1]): inactive

O=C(Cn1ccnc1[N+](=O)[O-])NCc1ccccc1 [BENZNIDAZOLE]
Time (Trypanosoma cruzi [2]): 3 days
Activity (Trypanosoma cruzi [3]): 25 ×10⁶ /ml
Activity (Trypanosoma cruzi [4]): Active
Activity (Trypanosoma cruzi [5]): Active
Activity (Trypanosoma cruzi [6]): Active
Activity (Trypanosoma cruzi [7]): Active
Activity (Trypanosoma cruzi [8]): Active
survival at 100 mg/kg (Trypanosoma cruzi [9]): 100%

O=C(Cn1ccnc1/N=N/c1ccc([N+](=O)[O-])cc1)N1CCCCC1
Time (Trypanosoma cruzi [2]): 4 days
Activity (Trypanosoma cruzi [3]): 20 ×10⁶ /ml
Time (Trypanosoma cruzi [4]): 9 to 12 days
Activity (Trypanosoma cruzi [5]): 5 - 6 ×10⁶ /ml
Activity (Trypanosoma cruzi [6]): Active
Activity (Trypanosoma cruzi [7]): Active
IC50 (Trypanosoma cruzi [10]): 645 µM
CC50 at 24 h [11]: 206 µM
Activity (Trypanosoma cruzi [12]): Active
Activity (Trypanosoma cruzi [8]; [13]): 71%
survival at 100 mg/kg (Trypanosoma cruzi [9]): 67%

COc1ccc(/N=N/c2nccn2CC(=O)N2CCOCC2)c([N+](=O)[O-])c1
Activity (Trypanosoma cruzi [1]): inactive

O=C(Cn1ccnc1/N=N/c1ccc(C(F)(F)F)cc1)N1CCCC1
Activity (Trypanosoma cruzi [1]): inactive

O=C(Cn1ccnc1/N=N/c1ccc(Cl)c(Cl)c1)N1CCCC1
Activity (Trypanosoma cruzi [1]): inactive

NC(CCCCNC(=O)Cn1ccnc1/N=N/c1ccc([N+](=O)[O-])cc1)C(=O)O (configuration not stated)
Activity (Trypanosoma cruzi [1]): inactive

O=C(Cn1ccnc1/N=N/c1ccc([N+](=O)[O-])cc1)NC1CCCCC1
Activity (Trypanosoma cruzi [1]): inactive

O=C(Cn1ccnc1/N=N/c1ccc([N+](=O)[O-])cc1)N1CCOCC1
Activity (Trypanosoma cruzi [1]): inactive

O=C(Cn1ccnc1/N=N/c1ccc(C(F)(F)F)cc1)N1CCCCC1
Time (Trypanosoma cruzi [4]): 9 to 12 days
Activity (Trypanosoma cruzi [5]): 5 - 6 ×10⁶ /ml
Activity (Trypanosoma cruzi [6]): Active
Activity (Trypanosoma cruzi [7]): Active
IC50 (Trypanosoma cruzi [10]): 1080 µM
CC50 at 24 h [11]: 415 µM
Activity (Trypanosoma cruzi [12]): Active
Activity (Trypanosoma cruzi [8]; [13]): 60%
survival at 100 mg/kg (Trypanosoma cruzi [9]): 67%

CN(C)c1ccc(C(=C2C=CC(=[N+](C)C)C=C2)c2ccc(N(C)C)cc2)cc1 [GENTIAN VIOLET]
IC50 (Trypanosoma cruzi [10]): 2.8 µM

O=C(Cn1ccnc1/N=N/c1ccc(C(F)(F)F)cc1)NC1CCCCC1
Activity (Trypanosoma cruzi [1]): inactive

O=C(Cn1ccnc1/N=N/c1ccc(Cl)cc1)N1CCCCC1
Activity (Trypanosoma cruzi [1]): inactive

COc1ccc(/N=N/c2nccn2CC(=O)NC2CCCCC2)c([N+](=O)[O-])c1
Activity (Trypanosoma cruzi [1]): inactive

COc1ccc(/N=N/c2nccn2CC(=O)N2CCCCC2)c([N+](=O)[O-])c1
Activity (Trypanosoma cruzi [1]): inactive

O=C(Cn1ccnc1/N=N/c1ccc(Cl)cc1)N1CCCC1
Activity (Trypanosoma cruzi [1]): inactive

O=C(Cn1ccnc1/N=N/c1ccc([N+](=O)[O-])cc1)N1CCCC1
Activity (Trypanosoma cruzi [1]): inactive

From ChEMBL document CHEMBL4041475, “Novel 2-arylazoimidazole derivatives as inhibitors of Trypanosoma cruzi proliferation: Synthesis and evaluation of their biological activity” (Eur J Med Chem, 2017)
